According to ChEMBL document CHEMBL5712908, “A genome-wide RNAi screen reveals essential therapeutic targets of breast cancer stem cells” (2019):
Calls of active or inactive are those of the source. No cut-off for these calls is given here.

How the values were obtained:
[1] = Antitumor activity against human S68 cells assessed as K-score by measuring ALDHbr cells by LSR2 cytometer; assay type: functional
Procedure, shortened: (§1)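 Cell lines exposed for 72 h in adherent culture to a range of concentrations centred on the MTS-derived IC50. ALDHbr proportion measured by ALDEFLUOR flow cytometry (LSR2). K-score is the linear regression coefficient, on log10-transformed doses, between the untreated condition and the dose predicted to give a 50% decrease or increase in ALDHbr proportion versus control.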

[2] = system: MDA-MB-436; assay: Antitumor activity against human MDA-MB-436 cells assessed as K-score by measuring ALDHbr cells by LSR2 cytometer; assay type: functional; procedure, shortened: as §1
[3] = system: SUM149PT; assay: Synergistic anticancer activity against human SUM149 cells assessed as decrease in docetaxel induced primary tumor sphere formation at 62 nM incubated for 72 hrs in presence of salinomycin by Extreme limiting dilution analysis; assay type: functional, cell-based
Procedure, shortened: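 72 h adherent pretreatment (Sal/JQ1 62 nM/62 nM; docetaxel added at 2 nM where used), then single cells plated in ultra-low attachment 96-well plates in serum-free mammary epithelium basal medium at 25/10/5/3/2/1 cells/well (18–36 wells/condition). Wells with ≥1 sphere after 10 days scored positive; sphere-forming frequency by ELDA. Secondary spheres from dissociated primary spheres. n = 4; pairwise chi-square.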

[4] = system: SUM-159-PT; assay: Induction of apoptosis in human SUM159 cells expressing ALDH upto 100 uM incubated for 72 hrs by ALDEFLUOR/YO-PRO-3/ Hoechst 33342 staining based high content imaging microscopic analysis; assay type: functional, cell-based
Procedure, shortened: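 SUM159 at 3,000 cells/well on collagen plates, dosed at 6, 24 and 48 h post-seeding; 0.1% DMSO negative control, cisplatin positive control. At 72 h stained 30 min at 37°C with ALDEFLUOR, YO-PRO-3 and Hoechst 33342, then imaged ice-cold. YO-PRO-3-positive nuclei (above untreated signal) counted over total cells, per ALDHbr/ALDH- subpopulation; n = 6.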

[5] = system: SUM-159-PT; assay: Synergistic apoptosis in human SUM159 cells expressing ALDHbr at 500 nM incubated for 72 hrs in presence of salinomycin by ALDEFLUOR/YO-PRO-3/ Hoechst 33342 staining based high content imaging microscopic analysis; assay type: functional, cell-based
Procedure, shortened: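 SUM159 cells seeded at 3,000 cells/well in collagen-coated 96-well plates. Drug added at 6, 24 and 48 h post-seeding. Cisplatin served as positive control and 0.1% v/v DMSO as vehicle control. At 72 h post-seeding, cells were stained with ALDEFLUOR, YO-PRO-3 (1/4,000) and Hoechst 33342 (10 μg/ml) in ALDEFLUOR buffer for 30 min at 37°C, then imaged on ice by high-content microscopy, 9 fields/well. DEAB set the ALDHbr gate. YO-PRO-3⁺ fraction per subpopulation was gated against untreated cells.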

[6] = system: SUM-159-PT; assay: Anticancer activity against human SUM159 cells assessed as effect on RFP+/BFP+ cell ratio upto 100 uM after 72 hrs by ALDEFLUOR staining based flow cytometric analysis; assay type: functional
[7] = system: SUM-159-PT; assay: Synergistic anticancer activity against human SUM159 cells expressing BFP assessed as reduction in ALDHbr cell at 5 to 500 nM in presence of salinomycin by LSR2 cytometer analysis; assay type: functional, cell-based; conditions: dose 5-500 nM
[8] = system: Breast cancer cell line; assay: Antitumor activity against human CRCM434 negative breast cancer cells orthotopically xenografted in NSG mouse model of PDX assessed as reduction in tumor volume at 50 mg/kg, ip 5 out of 7 for 2 weeks; assay type: functional, organism-based
Procedure, shortened: (§2)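 Chemo-naïve triple-negative PDX cells injected at 100,000 per fat pad, two fat pads per NSG mouse. At ~80 mm³ tumours, mice received i.p. 3 mg/kg daily for 14 days or 50 mg/kg 5 of 7 days for 2 weeks; placebo was DMSO/HPCD 10% (1:9). Five mice (10 tumours) per group. Tumour growth monitored; after 2 weeks tumours dissociated, mouse cells excluded via anti-H2Kd, ALDHbr measured by ALDEFLUOR flow cytometry and normalised to vehicle.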

[9] = system: Breast cancer cell line; assay: Antitumor activity against human CRCM404 negative breast cancer cells orthotopically xenografted in NSG mouse model of PDX assessed as reduction in tumor volume at 50 mg/kg, ip 5 out of 7 for 2 weeks; assay type: functional, organism-based; procedure, shortened: as §2
[10] = system: Breast cancer cell line; assay: Antitumor activity against patient-derived breast cancer cells orthotopically xenografted in NSG mouse model of PDX assessed as reduction in Ki67 cells at 50 mg/kg, ip 5 out of 7 for 2 weeks by Immunostaining analysis; assay type: functional, organism-based; conditions: Homo sapiens
Procedure, shortened: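 Paraffin sections of PDX tumours from 2-week-treated mice. Citrate pH 6 antigen retrieval, then Ki67 immunoperoxidase staining with DAB and haematoxylin counterstain. Proportion of Ki67+ cells quantified; n = 3; t-test.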

[11] = system: Breast cancer cell line; assay: Antitumor activity against human CRCM434 negative breast cancer cells orthotopically xenografted in NSG mouse model of PDX assessed as reduction ALDHbr cells at 50 mg/kg, ip 5 out of 7 for 2 weeks by LSR2 cytometer analysis; assay type: functional, organism-based; procedure, shortened: as §2
[12] = system: Breast cancer cell line; assay: Antitumor activity against human CRCM404 negative breast cancer cells orthotopically xenografted in NSG mouse model of PDX assessed as reduction ALDHbr cells at 50 mg/kg, ip 5 out of 7 for 2 weeks by LSR2 cytometer analysis; assay type: functional, organism-based; procedure, shortened: as §2
[13] = system: Breast cancer cell line; assay: Synergistic antitumor activity against human CRCM494 negative breast cancer cells orthotopically xenografted in NSG mouse model of PDX assessed as reduction ALDHbr cells at 50 mg/kg, ip 5 out of 7 for 2 weeks cotreated with salinomycin by LSR2 cytometer analysis; assay type: functional
[14] = system: Breast cancer cell line; assay: Synergistic antitumor activity against human reimplanted CRCM434 negative breast cancer cells orthotopically xenografted in NSG mouse model of PDX assessed as reduction tumor volume at 50 mg/kg, ip 5 out of 7 for 2 weeks cotreated with salinomycin by limiting dilation analysis; assay type: functional, organism-based
[15] = system: Breast cancer cell line; assay: Synergistic antitumor activity against human reimplanted CRCM494 negative breast cancer cells orthotopically xenografted in NSG mouse model of PDX assessed as reduction tumor volume at 50 mg/kg, ip 5 out of 7 for 2 weeks cotreated with salinomycin by limiting dilation analysis; assay type: functional, organism-based
[16] = system: Breast cancer cell line; assay: Synergistic antitumor activity against human CRCM434 negative breast cancer cells xenografted in NSG mouse model of PDX assessed as reduction metastasis formation in liver at 50 mg/kg, ip 5 out of 7 for 2 weeks cotreated with salinomycin; assay type: functional, organism-based
Procedure, shortened: (§3)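 Luciferase-expressing PDX cells sorted H2Kd⁻ and viable, 100,000 in 100 μl PBS injected in NSG tail vein. From the next day, salinomycin 3 mg/kg i.p. daily and/or JQ1 50 mg/kg i.p. 5 of 7 days for 2 weeks. Lungs and liver imaged by bioluminescence after i.p. luciferin 30 mg/kg; normalised photon flux; 10 mice/group; Wilcoxon test.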

[17] = system: Breast cancer cell line; assay: Synergistic antitumor activity against human CRCM434 negative breast cancer cells xenografted in NSG mouse model of PDX assessed as reduction metastasis formation in lung at 50 mg/kg, ip 5 out of 7 for 2 weeks cotreated with salinomycin; assay type: functional, organism-based; procedure, shortened: as §3

Cc1sc2c(c1C)C(c1ccc(Cl)cc1)=N[C@@H](CC(=O)OC(C)(C)C)c1nnc(C)n1-2
Activity [1]: -0.15 | Activity [2]: -0.15 | Activity [3]: Active | Activity [4]: Active | Activity [5]: Active | Activity [6]: inactive | Activity [7]: Active | Activity [8]: Active | Activity [9]: Active | Activity [10]: Active | Activity [11]: Active | Activity [12]: Active | fold change (FC) [13]: 2 | Activity [14]: Active | Activity [15]: Active | Activity [16]: Active | Activity [17]: Active
